Laboratory results published in ChEMBL document CHEMBL4834402, “Discovery of TAK-981, a First-in-Class Inhibitor of SUMO-Activating Enzyme for the Treatment of Cancer” (J Med Chem, 2021).

Experiments:
SUMO-activating enzyme [1] = biological target: T1, SUMO-activating enzyme (Homo sapiens, UniProt Q9UBT2); test: Inhibition of SAE in human HCT116 cells assessed as redistribution of SUMO2/3 proteins from nucleus to cytosol preincubated for 2 hrs followed by compound washout and measured immediately by immunofluorescence assay; format: cell-based, HCT-116
In short: (§1)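 Washout format of the SUMO2/3 immunofluorescence assay in HCT116 cells. Cells were exposed to a range of concentrations for 2 h, then washed free of compound.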

SUMO-activating enzyme [2] = biological target: T1, SUMO-activating enzyme; test: Inhibition of recombinant SAE (unknown origin) assessed as reduction in transfer of SUMO1 to UBC9 using SUMO1 as a substrate in presence of ATP at Km concentration by HTRF assay; format: protein-complex assay
In short: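 HTRF transthiolation assay measuring transfer of SUMO1 to UBC9, the E2 for SAE.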

NEDD8 activating enzyme [3] = biological target: T2, NEDD8 activating enzyme (Homo sapiens, UniProt Q8TBC4); test: Inhibition of recombinant NAE (unknown origin) in presence of ATP at Km concentration by HTRF assay; format: protein-complex assay
T2 sequence (Q8TBC4 whole entry): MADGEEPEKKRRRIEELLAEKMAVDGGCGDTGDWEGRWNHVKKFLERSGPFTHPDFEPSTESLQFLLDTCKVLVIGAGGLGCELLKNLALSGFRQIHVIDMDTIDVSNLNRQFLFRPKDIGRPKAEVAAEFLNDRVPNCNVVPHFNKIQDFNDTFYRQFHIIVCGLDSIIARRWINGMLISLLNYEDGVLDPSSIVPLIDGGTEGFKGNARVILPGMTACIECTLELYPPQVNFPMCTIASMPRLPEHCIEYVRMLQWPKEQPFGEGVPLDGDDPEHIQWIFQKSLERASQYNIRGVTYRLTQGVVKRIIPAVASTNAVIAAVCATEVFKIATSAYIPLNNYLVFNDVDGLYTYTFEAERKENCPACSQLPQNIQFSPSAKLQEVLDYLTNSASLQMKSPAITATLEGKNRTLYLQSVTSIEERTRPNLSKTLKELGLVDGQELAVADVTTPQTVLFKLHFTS
T2 sequence (Q13564 whole entry): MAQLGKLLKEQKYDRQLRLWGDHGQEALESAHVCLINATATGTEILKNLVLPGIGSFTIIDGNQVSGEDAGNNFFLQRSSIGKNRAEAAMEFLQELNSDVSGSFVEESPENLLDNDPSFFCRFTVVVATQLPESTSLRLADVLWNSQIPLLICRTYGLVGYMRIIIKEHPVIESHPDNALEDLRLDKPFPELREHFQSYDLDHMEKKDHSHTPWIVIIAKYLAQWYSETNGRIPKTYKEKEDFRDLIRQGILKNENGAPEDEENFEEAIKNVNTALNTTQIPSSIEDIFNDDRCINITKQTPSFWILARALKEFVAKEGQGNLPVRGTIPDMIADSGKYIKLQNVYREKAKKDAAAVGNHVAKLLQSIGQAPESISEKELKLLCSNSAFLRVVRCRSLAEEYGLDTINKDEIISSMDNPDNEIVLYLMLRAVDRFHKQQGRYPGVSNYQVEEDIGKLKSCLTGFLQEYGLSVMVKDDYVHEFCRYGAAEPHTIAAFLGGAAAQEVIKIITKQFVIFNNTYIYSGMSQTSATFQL

[4] = Inhibition of recombinant UAE (unknown origin) in presence of ATP at Km concentration by HTRF assay; design: species or system Homo sapiens
SUMO-activating enzyme [5] = biological target: T1, SUMO-activating enzyme; test: Inhibition of SAE in human HCT116 cells assessed as redistribution of SUMO2/3 proteins from nucleus to cytosol preincubated for 2 hrs followed by compound washout and measured after 8 hrs by immunofluorescence assay; format: cell-based, HCT-116; in short: as §1
SUMO-activating enzyme [6] = biological target: T1, SUMO-activating enzyme; test: Inhibition of SAE in human HCT116 cells assessed as reduction in redistribution of SUMO2/3 proteins from nucleus to cytosol incubated for 4 hrs by immunofluorescence assay; format: cell-based, HCT-116
In short: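 HCT-116 cells exposed to compound across a concentration range for 4 h, then stained with anti-SUMO2/3 monoclonal antibody. Automated imaging scored the nuclear (inner) to cytoplasmic (outer) SUMO2/3 ratio. IC50 taken from the dose response.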

SUMO-activating enzyme [7] = biological target: T1, SUMO-activating enzyme; test: Inhibition of SAE in human HCT116 cells assessed as reduction in conjugation of SUMO proteins to UBC9 by Western blot analysis; format: cell-based, HCT-116
In short: (§2)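 HCT116 cells, quantitative Western blot of E2–UBL conjugates. Read-outs were SUMO–UBC9 for SAE, ubiquitin–[…] for UAE and Nedd-8–[…] for NAE.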

NEDD8 activating enzyme [8] = biological target: T2, NEDD8 activating enzyme; test: Inhibition of NAE in human HCT116 cells assessed as reduction in conjugation of Nedd8 […] by Western blot analysis; format: cell-based, HCT-116; in short: as §2
[9] = Inhibition of UAE (unknown origin) using Ub as substrate incubated for 60 mins in presence of ATP and PPi by pyrophosphate exchange assay; design: species or system Homo sapiens
In short: (§3)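 Pyrophosphate exchange assay of E1 activity at 1 mM ATP. Substrates were SUMO1 or SUMO2 for SAE, Ub for UAE and Nedd-8 for NAE.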

SUMO-activating enzyme [10] = biological target: T1, SUMO-activating enzyme; test: Inhibition of SAE (unknown origin) using SUMO2 as substrate incubated for 60 mins in presence of ATP and PPi by pyrophosphate exchange assay; format: protein-complex assay; in short: as §3
NEDD8 activating enzyme [11] = biological target: T2, NEDD8 activating enzyme; test: Inhibition of NAE (unknown origin) using Nedd-8 as substrate incubated for 60 mins in presence of ATP and PPi by pyrophosphate exchange assay; format: protein-complex assay; in short: as §3
SUMO-activating enzyme [12] = biological target: T1, SUMO-activating enzyme; test: Inhibition of SAE (unknown origin) using SUMO1 as substrate incubated for 60 mins in presence of ATP and PPi by pyrophosphate exchange assay; format: protein-complex assay; in short: as §3

T1 sequence (Q9UBE0 whole entry): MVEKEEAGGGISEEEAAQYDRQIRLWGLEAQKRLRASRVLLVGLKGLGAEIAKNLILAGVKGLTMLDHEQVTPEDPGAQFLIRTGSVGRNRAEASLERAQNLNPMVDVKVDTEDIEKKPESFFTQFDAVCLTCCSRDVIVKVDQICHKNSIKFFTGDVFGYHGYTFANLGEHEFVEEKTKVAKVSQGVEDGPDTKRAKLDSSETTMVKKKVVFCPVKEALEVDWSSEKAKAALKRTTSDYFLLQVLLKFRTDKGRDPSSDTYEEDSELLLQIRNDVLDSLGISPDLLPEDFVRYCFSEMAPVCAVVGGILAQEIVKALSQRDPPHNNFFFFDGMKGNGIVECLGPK
T1 sequence (Q9UBT2 whole entry): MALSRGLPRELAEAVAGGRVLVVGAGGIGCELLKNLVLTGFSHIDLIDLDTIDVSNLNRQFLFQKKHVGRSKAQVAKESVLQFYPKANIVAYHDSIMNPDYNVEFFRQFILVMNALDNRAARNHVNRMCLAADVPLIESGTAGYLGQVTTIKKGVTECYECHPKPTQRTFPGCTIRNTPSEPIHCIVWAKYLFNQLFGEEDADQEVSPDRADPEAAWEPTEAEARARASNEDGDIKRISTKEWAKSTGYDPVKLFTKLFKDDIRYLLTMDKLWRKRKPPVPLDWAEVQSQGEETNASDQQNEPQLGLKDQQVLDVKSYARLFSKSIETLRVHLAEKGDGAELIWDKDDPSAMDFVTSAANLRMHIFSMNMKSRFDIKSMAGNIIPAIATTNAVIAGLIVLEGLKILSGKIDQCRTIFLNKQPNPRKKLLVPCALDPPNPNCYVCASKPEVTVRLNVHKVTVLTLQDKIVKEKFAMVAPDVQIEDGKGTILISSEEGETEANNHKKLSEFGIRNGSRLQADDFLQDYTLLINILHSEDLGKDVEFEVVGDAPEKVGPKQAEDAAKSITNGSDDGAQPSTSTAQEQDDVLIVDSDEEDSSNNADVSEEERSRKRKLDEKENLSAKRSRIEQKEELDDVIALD

IC50 (NEDD8 activating enzyme [3]) [µM]	IC50 [4] [µM]	IC50 (NEDD8 activating enzyme [8]) [µM]	IC50 [9] [µM]	IC50 (NEDD8 activating enzyme [11]) [µM]	Structure (SMILES)	IC50 (SUMO-activating enzyme [1]) [µM]	IC50 (SUMO-activating enzyme [2]) [µM]	IC50 (SUMO-activating enzyme [5]) [µM]	IC50 (SUMO-activating enzyme [6]) [µM]	IC50 (SUMO-activating enzyme [7]) [µM]	IC50 (SUMO-activating enzyme [10]) [µM]	IC50 (SUMO-activating enzyme [12]) [µM]
0.861	> 1	–	–	–	NC(c1cccc(Cl)c1)c1cc(C(=O)c2cncnc2N[C@@H]2C[C@H](COS(N)(=O)=O)[C@@H](O)C2)sc1Cl (some centres undefined)	0.017	0.0004	0.039	0.01	–	–	–
0.235	> 1	–	–	–	Cc1sc(C(=O)c2cncnc2N[C@@H]2C[C@H](COS(N)(=O)=O)[C@@H](O)C2)cc1C(N)c1cccc(Cl)c1 (some centres undefined)	0.019	0.0002	0.038	0.016	–	–	–
0.032	> 1	–	–	–	Cc1sc(C(=O)c2cncnc2N[C@@H]2C[C@H](COS(N)(=O)=O)[C@@H](O)C2)cc1Cc1cccc(Cl)c1	0.066	0.0012	0.403	0.019	–	–	–
0.064	> 1	–	–	–	Cc1sc(C(=O)c2cncnc2N[C@@H]2C[C@H](COS(N)(=O)=O)[C@@H](O)C2)cc1C(O)c1cccc(Cl)c1 (some centres undefined)	0.008	0.0003	0.021	0.006	–	–	–
0.216	–	–	–	–	NS(=O)(=O)OC[C@H]1C[C@@H](Nc2ncncc2C(=O)c2cc(C(O)c3cccc(Cl)c3)cs2)C[C@@H]1O (stereo in doubt; 31)	0.043	0.0002	0.955	0.055	–	–	–
> 1	–	–	–	–	NC(c1cccc(Cl)c1)c1csc(C(=O)c2cncnc2N[C@@H]2C[C@H](COS(N)(=O)=O)[C@@H](O)C2)c1 (stereo in doubt; 33)	0.083	0.0007	0.499	0.05	–	–	–
0.114	> 1	–	–	–	NS(=O)(=O)OC[C@H]1C[C@@H](Nc2ncncc2C(=O)c2cc(C(O)c3cccc(Cl)c3)cs2)C[C@@H]1O (stereo in doubt; 30)	1.21	0.001	> 10	0.66	–	–	–
0.34	> 1	–	–	–	NS(=O)(=O)OC[C@H]1C[C@@H](Nc2ncncc2C(=O)c2cc(C(O)c3cccc(Cl)n3)c(Cl)s2)C[C@@H]1O (some centres undefined)	0.016	0.0002	0.142	0.014	–	–	–
0.341	> 1	–	–	–	NS(=O)(=O)OC[C@H]1C[C@@H](Nc2ncncc2C(=O)c2cc(C(O)c3cccc(Cl)c3)c(Cl)s2)C[C@@H]1O (some centres undefined)	0.017	0.0003	0.07	0.009	–	–	–

Second part, the molecule before the results:

Structure (SMILES)	IC50 (NEDD8 activating enzyme [3]) [µM]	IC50 [4] [µM]	IC50 (NEDD8 activating enzyme [8]) [µM]	IC50 [9] [µM]	IC50 (NEDD8 activating enzyme [11]) [µM]	IC50 (SUMO-activating enzyme [1]) [µM]	IC50 (SUMO-activating enzyme [2]) [µM]	IC50 (SUMO-activating enzyme [5]) [µM]	IC50 (SUMO-activating enzyme [6]) [µM]	IC50 (SUMO-activating enzyme [7]) [µM]	IC50 (SUMO-activating enzyme [10]) [µM]	IC50 (SUMO-activating enzyme [12]) [µM]
CC(O)(c1cccc(Cl)c1)c1csc(C(=O)c2cncnc2N[C@@H]2C[C@H](COS(N)(=O)=O)[C@@H](O)C2)c1 (some centres undefined)	0.343	> 1	–	–	–	0.019	0.0002	0.233	0.012	–	–	–
NS(=O)(=O)OC[C@H]1C[C@@H](Nc2ncncc2C(=O)c2cc(C3NCCc4ccc(Cl)cc43)cs2)C[C@@H]1O (some centres undefined)	> 1	> 1	–	–	–	0.167	0.0008	0.142	0.027	–	–	–
NS(=O)(=O)OC[C@H]1C[C@@H](Nc2ncncc2C(=O)c2cc(C3NCCc4ccc(Cl)cc43)c(Cl)s2)C[C@@H]1O (some centres undefined)	> 1	> 1	–	–	–	0.009	0.0004	0.017	0.007	–	–	–
CC(N)(c1cccc(Cl)c1)c1csc(C(=O)c2cncnc2N[C@@H]2C[C@H](COS(N)(=O)=O)[C@@H](O)C2)c1 (some centres undefined)	> 1	> 1	–	–	–	0.029	0.0003	0.101	0.016	–	–	–
Cc1sc(C(=O)c2cncnc2N[C@@H]2C[C@H](COS(N)(=O)=O)[C@@H](O)C2)cc1C1OCCc2ccc(Cl)nc21 (some centres undefined)	0.203	> 1	–	–	–	0.018	0.0001	0.089	0.02	–	–	–
CC(O)(c1csc(C(=O)c2cncnc2N[C@@H]2C[C@H](COS(N)(=O)=O)[C@@H](O)[C@H]2O)c1)c1cccc(Br)n1 (some centres undefined)	0.031	0.616	–	–	–	0.251	0.0001	0.361	0.047	–	–	–
Cc1sc(C(=O)c2cncnc2N[C@@H]2C[C@H](COS(N)(=O)=O)[C@@H](O)C2)cc1C1OCCc2ccccc21 (some centres undefined)	0.102	> 1	–	–	–	0.004	0.0003	0.014	0.006	–	–	–
NS(=O)(=O)OC[C@H]1C[C@@H](Nc2ncncc2C(=O)c2cc(C3OCCc4ccc(Cl)cc43)cs2)C[C@@H]1O (some centres undefined)	0.45	> 1	–	–	–	0.007	0.0005	0.022	0.008	–	–	–
NS(=O)(=O)OC[C@H]1C[C@@H](Nc2ncncc2C(=O)c2cc(C3OCCc4ccc(Cl)cc43)c(Cl)s2)C[C@@H]1O (some centres undefined)	> 1	> 1	–	–	–	0.01	0.001	0.014	0.008	–	–	–
NS(=O)(=O)OC[C@H]1C[C@@H](Nc2ncncc2C(=O)c2ccn(Cc3ccccc3)n2)C[C@@H]1O	0.19	> 1	> 5	> 1	2.6	–	0.002	–	0.071	0.013	0.069	0.011
NS(=O)(=O)OC[C@H]1C[C@@H](Nc2ncncc2C(=O)c2cc([C@@H]3OCCc4ccccc43)cs2)C[C@@H]1O	0.198	> 1	–	–	–	0.005	0.0004	0.039	0.004	–	–	–
NS(=O)(=O)OC[C@H]1C[C@@H](Nc2ncncc2C(=O)c2cc(C3NCCc4ccccc43)cs2)C[C@@H]1O (some centres undefined)	> 1	> 1	–	–	–	0.365	0.001	0.503	0.078	–	–	–
NS(=O)(=O)OC[C@H]1C[C@@H](Nc2ncncc2C(=O)c2cc(Cc3cccc(Cl)c3)c(Cl)s2)C[C@@H]1O	0.681	> 1	–	–	–	0.184	0.0036	1.4	0.108	–	–	–
